The values below come from ChEMBL document CHEMBL2331482, “Synthesis of some new 2-(3-pyridyl)-4,5-disubstituted thiazoles as potent antimicrobial agents” (2013).

What all share (assay type): functional
One assay deals with Bacillus subtilis. The experiment in a line: Antibacterial activity against Bacillus subtilis RCMB 010063 assessed as growth inhibition after 24 hrs by twofold serial dilution method. Particulars: RCMB 010063, 24 h. Summed up: (§1)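 Broth microdilution in Müller–Hinton broth, 96-well plates. Only compounds giving disc-diffusion zones >10 mm were tested. DMF stocks (1000 µg/mL) were diluted twofold to a final 500–0.007 µg/mL, with about 10^6 CFU/mL bacteria. Sealed plates ran 24 h at 37 °C in a humid chamber. MIC was the lowest concentration with no visible turbidity. DMF and uninoculated-medium controls were included.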

In the next assay the test system is Talaromyces marneffei. Description: Antifungal activity against Penicillium marneffei RCMB 01267 assessed as growth inhibition after 48 hrs by twofold serial dilution method. The conditions noted are these: RCMB 01267, 48 h. Summed up:
(§2)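 Fungi were tested by microdilution in Sabouraud liquid medium. Only compounds with disc-diffusion zones >10 mm went on to this test. DMF stocks (1000 µg/mL) were serially diluted twofold to 500–0.007 µg/mL. Sealed plates were held 48 h at 25 °C in a humid chamber. MIC was the lowest concentration without visible turbidity. DMF and uninoculated-medium controls ran in parallel.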

For another assay, the system named is Neisseria gonorrhoeae. The experiment in a line: Antibacterial activity against Neisseria gonorrhoeae RCMB 010076 assessed as growth inhibition after 24 hrs by twofold serial dilution method. Summed up:
as §1

The test system of another assay is Geotrichum candidum. The experiment in a line: Antifungal activity against Geotricum candidum RCMB 05096 assessed as growth inhibition after 48 hrs by twofold serial dilution method. The conditions noted are these: RCMB 05096, 48 h. Summed up: as §2
Another assay concerns Enterococcus faecalis. Description: Antibacterial activity against Enterococcus faecalis RCMB 010068 assessed as growth inhibition after 24 hrs by twofold serial dilution method. The conditions noted are these: RCMB 010068, 24 h. Summed up:
as §1

The test system of another assay is Staphylococcus aureus. Description: Antibacterial activity against Staphylococcus aureus RCMB 010027 assessed as growth inhibition after 24 hrs by twofold serial dilution method. Particulars: RCMB 010027, 24 h. Summed up: as §1
In another assay the test system is Streptococcus pyogenes. Description: Antibacterial activity against Streptococcus pyogenes RCMB 010015 assessed as growth inhibition after 24 hrs by twofold serial dilution method. Summed up: as §1
A further assay relates to Proteus vulgaris. The experiment in a line: Antibacterial activity against Proteus vulgaris RCMB 010085 assessed as growth inhibition after 24 hrs by twofold serial dilution method. Summed up: as §1
Another assay concerns Aspergillus clavatus. The experiment in a line: Antifungal activity against Aspergillus clavatus RCMB 02593 assessed as growth inhibition after 48 hrs by twofold serial dilution method. Particulars: RCMB 02593, 48 h. Summed up: as §2
The test system of another assay is Klebsiella pneumoniae. The experiment in a line: Antibacterial activity against Klebsiella pneumoniae RCMB 010093 assessed as growth inhibition after 24 hrs by twofold serial dilution method. Summed up: as §1
For a further assay, the system named is Aspergillus fumigatus. The experiment in a line: Antifungal activity against Aspergillus fumigatus RCMB 02564 assessed as growth inhibition after 48 hrs by twofold serial dilution method. Particulars: RCMB 02564, 48 h. Summed up:
as §2

Another assay concerns Candida albicans. The experiment in a line: Antifungal activity against Candida albicans RCMB 05035 assessed as growth inhibition after 48 hrs by twofold serial dilution method. Summed up: as §2
Another assay has as its system Shigella flexneri. Description: Antibacterial activity against Shigella flexneri RCMB 0100542 assessed as growth inhibition after 24 hrs by twofold serial dilution method. Summed up: as §1
The next assay deals with Pseudomonas aeruginosa. The experiment in a line: Antibacterial activity against Pseudomonas aeruginosa RCMB 010043 assessed as growth inhibition after 24 hrs by twofold serial dilution method. Summed up: as §1
Assay [1] deals with Staphylococcus epidermidis. The experiment in a line: Antibacterial activity against Staphylococcus epidermidis RCMB 010024 assessed as growth inhibition after 24 hrs by twofold serial dilution method. The conditions noted are these: RCMB 010024, 24 h. Summed up:
as §1

≈ marks a conversion by molar mass, not a printed value. Calls of active or inactive are those of the source. No cut-off for these calls is given here.

A word on the MIC: it is the least concentration at which growth counts as inhibited. Take `Cc1nc(-c2cccnc2)sc1C1=NNC(c2ccccc2)C1` (stereo not given): the MIC in the assay with Bacillus subtilis is 62.5 µg/mL (≈ 195 µM); in the assay on Talaromyces marneffei, 250 µg/mL (≈ 780 µM); in the assay on Geotrichum candidum, 62.5 µg/mL (≈ 195 µM); with Enterococcus faecalis, 125 µg/mL (≈ 390 µM); in the assay on Staphylococcus aureus, 125 µg/mL (≈ 390 µM); in the assay on Aspergillus clavatus, 62.5 µg/mL (≈ 195 µM). The figures for the minimum inhibitory concentration (MIC) (in the assay on Aspergillus fumigatus; in assay [1]) were 125 µg/mL (≈ 390 µM) and 62.5 µg/mL (≈ 195 µM), respectively. In addition, the MIC result in the assay on Neisseria gonorrhoeae, in the assay with Streptococcus pyogenes, with Proteus vulgaris, with Klebsiella pneumoniae, in the assay on Candida albicans and with Shigella flexneri was “inactive” in each case. The MIC result with Pseudomonas aeruginosa was “inactive”.
For the compound `COc1ccc(/C=C/C(=O)c2sc(-c3cccnc3)nc2C)cc1`, the MIC is 1.95 µg/mL (≈ 5.8 µM) with Bacillus subtilis; 7.81 µg/mL (≈ 23.2 µM) in the assay with Talaromyces marneffei; 125 µg/mL (≈ 372 µM) in the assay with Neisseria gonorrhoeae (RCMB 010076, 24 h); 7.81 µg/mL (≈ 23.2 µM) in the assay on Geotrichum candidum; 62.5 µg/mL (≈ 186 µM) with Enterococcus faecalis; 3.9 µg/mL (≈ 11.6 µM) with Staphylococcus aureus. The MIC in the assay with Streptococcus pyogenes (RCMB 010015, 24 h) was found to be 31.2 µg/mL (≈ 92.9 µM); in the assay with Proteus vulgaris (RCMB 010085, 24 h), 7.81 µg/mL (≈ 23.2 µM); in the assay with Aspergillus clavatus it was 31.2 µg/mL (≈ 92.9 µM); in the assay with Klebsiella pneumoniae (RCMB 010093, 24 h), 3.9 µg/mL (≈ 11.6 µM); in the assay on Aspergillus fumigatus, 15.6 µg/mL (≈ 46.5 µM); in the assay with Candida albicans (RCMB 05035, 48 h) it was 62.5 µg/mL (≈ 186 µM). Also, the MIC worked out at 7.81 µg/mL (≈ 23.2 µM) in the assay on Shigella flexneri (RCMB 0100542, 24 h); 250 µg/mL (≈ 743 µM) in the assay with Pseudomonas aeruginosa (RCMB 010043, 24 h); 3.9 µg/mL (≈ 11.6 µM) in assay [1].
For the compound `Cc1nc(-c2cccnc2)sc1C(=O)/C=C/c1ccccc1`, the MIC in the assay on Bacillus subtilis was found to be 31.2 µg/mL (≈ 102 µM); with Talaromyces marneffei it was 125 µg/mL (≈ 408 µM); in the assay with Geotrichum candidum it was 62.5 µg/mL (≈ 204 µM); in the assay with Enterococcus faecalis, 500 µg/mL (≈ 1630 µM); with Staphylococcus aureus, 62.5 µg/mL (≈ 204 µM); with Proteus vulgaris (RCMB 010085, 24 h) it was 62.5 µg/mL (≈ 204 µM). Besides, the MIC in the assay on Aspergillus clavatus turned out to be 125 µg/mL (≈ 408 µM); with Klebsiella pneumoniae (RCMB 010093, 24 h), 62.5 µg/mL (≈ 204 µM); in the assay with Aspergillus fumigatus, 125 µg/mL (≈ 408 µM); in the assay with Candida albicans (RCMB 05035, 48 h), 500 µg/mL (≈ 1630 µM); with Shigella flexneri (RCMB 0100542, 24 h), 125 µg/mL (≈ 408 µM); in assay [1], 31.2 µg/mL (≈ 102 µM). In addition, the MIC result with Neisseria gonorrhoeae, with Streptococcus pyogenes and in the assay on Pseudomonas aeruginosa was “inactive” each time.
In the case of `Cc1nc(-c2cccnc2)sc1C(=O)/C=C/c1ccc(F)cc1F`, the MIC with Bacillus subtilis worked out at 15.6 µg/mL (≈ 45.7 µM); in the assay on Talaromyces marneffei, 62.5 µg/mL (≈ 183 µM); in the assay on Geotrichum candidum, 62.5 µg/mL (≈ 183 µM); in the assay on Enterococcus faecalis, 250 µg/mL (≈ 730 µM); in the assay with Staphylococcus aureus it was 31.2 µg/mL (≈ 91.3 µM); in the assay with Proteus vulgaris (RCMB 010085, 24 h), 62.5 µg/mL (≈ 183 µM). The MIC was 125 µg/mL (≈ 365 µM) in the assay with Aspergillus clavatus; 31.2 µg/mL (≈ 91.3 µM) in the assay on Klebsiella pneumoniae (RCMB 010093, 24 h); 62.5 µg/mL (≈ 183 µM) in the assay on Aspergillus fumigatus; 500 µg/mL (≈ 1460 µM) with Candida albicans (RCMB 05035, 48 h); 31.2 µg/mL (≈ 91.3 µM) in assay [1]. The MIC result in the assay with Neisseria gonorrhoeae, with Streptococcus pyogenes, in the assay on Shigella flexneri and with Pseudomonas aeruginosa was “inactive” each time.
As to `CC1(C)S[C@@H]2[C@H](NC(=O)[C@H](N)c3ccccc3)C(=O)N2[C@H]1C(=O)O` [AMPICILLIN], the minimal inhibitory concentration (MIC) in the assay on Bacillus subtilis came to 0.007 µg/mL (≈ 0.02 µM); with Enterococcus faecalis, 1.95 µg/mL (≈ 5.58 µM); with Staphylococcus aureus, 0.06 µg/mL (≈ 0.172 µM); in the assay on Streptococcus pyogenes (RCMB 010015, 24 h), 0.24 µg/mL (≈ 0.687 µM); in assay [1] it was 0.48 µg/mL (≈ 1.37 µM).
Consider `C[C@@H]1[C@H](O)[C@@H](C)/C=C/C=C/C=C/C=C/C=C/C=C/C=C/[C@H](O[C@@H]2O[C@H](C)[C@@H](O)[C@H](N)[C@@H]2O)C[C@@H]2O[C@](O)(C[C@@H](O)C[C@@H](O)[C@H](O)CC[C@@H](O)C[C@@H](O)CC(=O)O[C@H]1C)C[C@H](O)[C@H]2C(=O)O` [AMPHOTERICIN B], for which the MIC amounted to 1.95 µg/mL (≈ 2.11 µM) with Talaromyces marneffei; 0.48 µg/mL (≈ 0.519 µM) in the assay on Geotrichum candidum; 1.95 µg/mL (≈ 2.11 µM) with Aspergillus clavatus; 0.97 µg/mL (≈ 1.05 µM) in the assay on Aspergillus fumigatus; 0.24 µg/mL (≈ 0.26 µM) in the assay with Candida albicans (RCMB 05035, 48 h).
